Out of some 200,000 compounds screened, about 2,000 (1%) were called active. The full list was thinned out, with actives kept by preference. Values without a mark were called inactive.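 Rule for the calls: active = inhibition above the campaign mean inhibition of all tested compounds plus 3 SD (cut at about 20% in these data); inactive = the rest.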
What follows are compounds tested against Neuropeptide Y receptor type 1 (Homo sapiens) (UniProt P25929) (assay: blockers of human neuropeptide Y Y1 receptor – cell-based, primary screen (AID 1040;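 note: 0% = DMSO wells given NPY plus isoproterenol and 100% = isoproterenol alone without NPY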)). Settings: HEK293-CNG Y1 cells, membrane potential fluorescence; at 3.6 µM; stronger effect = higher value.
Sequence of Neuropeptide Y receptor type 1 (Homo sapiens) (P25929 whole entry, looked up): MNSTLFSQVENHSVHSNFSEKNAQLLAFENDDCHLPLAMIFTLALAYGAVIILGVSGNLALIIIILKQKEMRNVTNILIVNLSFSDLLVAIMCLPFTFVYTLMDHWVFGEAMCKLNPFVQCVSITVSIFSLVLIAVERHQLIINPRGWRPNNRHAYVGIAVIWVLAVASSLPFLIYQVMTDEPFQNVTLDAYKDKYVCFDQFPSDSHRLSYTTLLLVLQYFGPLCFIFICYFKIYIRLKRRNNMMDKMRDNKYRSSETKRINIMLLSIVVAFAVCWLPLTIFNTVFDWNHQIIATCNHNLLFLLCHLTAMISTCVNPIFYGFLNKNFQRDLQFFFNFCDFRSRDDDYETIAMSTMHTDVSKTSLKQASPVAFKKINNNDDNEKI
Summary of the method: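 Assay system: HEK293 cells with Y1 receptor plus CNG channel | Probe or stimulus: NPY (25 nM), isoproterenol (1 µM), Ro 20-1724 (25 µM) | Timing: Compound incubation 1 h at room temperature, readout 45 min post-stimulation | Measured by: Membrane-potential fluorescent dye readout | Benchmarks: High control isoproterenol alone, low control NPY with isoproterenol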

Structure (SMILES)	inhibition
NC(=O)Cn1cc(C(=O)c2ccccc2F)c2ccccc21	4.87%
CCOC(=O)c1c(N)n(CCN2CCOCC2)c2nc3ccccc3nc12	-2.58%
COc1ccc(C(=O)C2CCCN(Cc3ccc(C)s3)C2)cc1OC (stereo not given)	-3.61%
N=c1ccccn1Cc1ccccc1	-3.41%
O=C(CN1CCCC1=O)NCCc1ccccc1	-2.4%
CC(C)Oc1cccc(C(=O)C2CCCN(C3CCOCC3)C2)c1 (stereo not given)	1.82%
N#Cc1ccc(Cn2cc(C(=O)c3ccco3)c3ccccc32)cc1	21.4% (active)
CCc1nnc(NS(=O)(=O)c2ccc(N=Cc3c(O)n(-c4ccccc4)c(=O)[nH]c3=O)cc2)s1	12.6%
COc1cc(Cn2c(N)c(C(=O)NCc3ccco3)c3nc4ccccc4nc32)cc(OC)c1OC	-7.12%
CCOC(=O)c1c(N)n(Cc2ccccc2)c2nc3ccccc3nc12	26.8% (active)
